Test results as given in ChEMBL document CHEMBL1139876, “Synthesis and study of L-dopa-glutathione codrugs as new anti-Parkinson agents with free radical scavenging properties” (J Med Chem, 2007).
Values after ≈ are worked out from the molar mass of the structure shown. Active and inactive are the calls of the source. The calls are words filed in the database; no cut-off is given here.

What was measured:
Rattus norvegicus [1] = assay: Anxiolytic effect in Wistar rat assessed as […] in entries and time spent in open field center at 184.79 mg/kg, po after 1.5 hrs; assay type: functional, organism-based; design: dose 184.79 mg/kg
[2] = Plasma concentration in Wistar rat at 65.46 mg/kg, po after 2 hrs; assay type: ADME, organism-based; design: dose 65.46 mg/kg, route oral
Method in brief: (§1)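 Plasma L-dopa concentration–time profile in rats after oral administration, with sampling up to 8 h. Mean ± SE; each experiment in triplicate.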

Rattus norvegicus [3] = assay: Antioxidant activity assessed as increase in glutathione peroxidase activity in Wistar rat plasma at 184.79 mg/kg, po after 1.5 hrs; assay type: functional
Method in brief: (§2)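 Rats dosed by oral gavage; plasma SOD and GPx activities measured 1.5 h after administration, expressed as units/(g Hb). Mean ± SE of five experiments; P < 0.05 vs L-dopa-treated group.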

[4] = Pro-oxidant effect on Fe(2+)/H2O2-induced deoxyribose degradation relative to control; assay type: functional
Method in brief: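 Deoxyribose degradation induced by Fe(II)/H2O2 in a medium of deoxyribose, phosphate buffer, EDTA and H2O2 with no enzymatic activity. Compounds tested from 1 to 50 µM.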

Rattus norvegicus [5] = assay: Antioxidant activity assessed as decrease in SOD activity in Wistar rat plasma at 184.79 mg/kg, po after 1.5 hrs; assay type: functional; method in brief: as §2
Homo sapiens = organism: Homo sapiens; assay: Stability in human plasma assessed as half life of hydrolysis
[6] = Partition coefficient, log P at pH 7.4 by saturation shake flask method; assay type: physicochemical; settings: octanol/water
Method in brief: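 log P measured by saturation shake-flask in n-octanol/phosphate buffer, pH 7.4. Concentrations in each layer quantified by C18 reverse-phase HPLC-UV against known standards. Means of three experiments ± SD.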

[7] = Solubility in 0.02 M phosphate buffer at pH 7.4; assay type: physicochemical
Method in brief: (§3)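 Solubility in water and in buffers at pH 1.3, 5.0 and 7.4, determined by HPLC-UV peak areas correlated with known concentrations. Means of three experiments ± SD.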

[8] = Chemical stability assessed as half life of hydrolysis in 0.02 M sodium acetate buffer at pH 5.0; assay type: physicochemical
Method in brief: (§4)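 Chemical hydrolysis at 37 °C at pH 1.3, 5.0 and 7.4. Codrug concentration followed over time; Kobs and t1/2 taken by regression from slopes of semilogarithmic concentration–time plots. Means of three experiments ± SD.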

[9] = Solubility in 0.02 M sodium acetate buffer at pH 5.0; assay type: physicochemical; method in brief: as §3
[10] = Chemical stability assessed as half life of hydrolysis in 0.02 M phosphate buffer at pH 7.4; assay type: physicochemical; method in brief: as §4
[11] = Solubility in 0.02 M hydrochloric acid buffer at pH 1.3; assay type: physicochemical; method in brief: as §3
[12] = Solubility in water; assay type: physicochemical; method in brief: as §3
[13] = Chemical stability assessed as half life of hydrolysis in 0.02 M hydrochloric acid buffer at pH 1.3; assay type: physicochemical; method in brief: as §4
[14] = Stability in rat plasma assessed as half life of hydrolysis; assay type: ADME, cell-free
Method in brief: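 Enzymatic hydrolysis at 37 °C in 80% human or rat plasma containing 20% 0.02 M phosphate buffer, pH 7.4, monitoring release of L-dopa. Fitted to first-order kinetics to give Kobs and t1/2. Means of three experiments ± SD.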

Rattus norvegicus [15] = assay: Induction of sustained release of dopamine levels in Wistar rat striatum at 184.79 mg/kg, po after 12 hrs; assay type: functional
Method in brief: (§5)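 Oral dosing to rats at doses equimolar to L-dopa. Striatal L-dopa and dopamine measured over time by HPLC with electrochemical detection. Mean ± SE; each experiment in triplicate.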

Rattus norvegicus [16] = assay: Prolongation of plasma […] levels in Wistar rat at 184.79 mg/kg, po after 2 hrs; assay type: functional; method in brief: as §1
Rattus norvegicus [17] = assay: Induction of sustained release of […] levels in Wistar rat striatum at 184.79 mg/kg, po after 12 hrs; assay type: functional; method in brief: as §5

| Compound | concentration at 2 h [2] [µg/mL] | half-life (Homo sapiens) [h] | logD [6] | solubility [7] [µg/mL] | half-life [8] [h] | solubility [9] [µg/mL] | half-life [10] [h] | solubility [11] [µg/mL] | solubility [12] [µg/mL] | half-life [13] [h] | half-life [14] [min] | Activity (Rattus norvegicus [1]) | Activity (Rattus norvegicus [3]) | Activity [4] | Activity (Rattus norvegicus [5]) | Activity (Rattus norvegicus [15]) [pmol/kg] | Activity (Rattus norvegicus [16]) [µg/mL] | Activity (Rattus norvegicus [17]) [pmol/mg] |
| --- | --- | --- | --- | --- | --- | --- | --- | --- | --- | --- | --- | --- | --- | --- | --- | --- | --- | --- |
| COC(=O)[C@H](CCC(=O)N[C@@H](CS)C(=O)NCC(=O)N[C@H](Cc1ccc(O)c(O)c1)C(=O)OC)NC(C)=O |  |  |  |  |  |  |  |  |  |  |  | Active |  |  |  |  |  |  |
| COC(=O)[C@H](CCC(=O)N[C@@H](CS)C(=O)NCC(=O)N[C@@H](Cc1ccc(O)c(O)c1)C(=O)OC)NC(C)=O [listing 1 of 2 here] |  | 0.0533 | 0.89 | 25600 (≈ 46.1 mM) | 40.8 | 25500 (≈ 45.8 mM) | 7.22 | 35100 (≈ 63.1 mM) | 27000 (≈ 48.6 mM) | 20.1 |  |  |  |  |  |  |  |  |
| COC(=O)[C@H](CCC(=O)N[C@@H](CS)C(=O)NCC(=O)N[C@@H](Cc1ccc(O)c(O)c1)C(=O)OC)NC(C)=O [listing 2 of 2 here] |  |  |  |  |  |  |  |  |  |  |  |  | 847.78 U/g.Hb |  | 174.86 U/g.Hb | 40 | 105 | 40 |
| COC(=O)CNC(=O)[C@H](CS)NC(=O)CC[C@H](NC(=O)[C@@H](Cc1ccc(O)c(O)c1)NC(C)=O)C(=O)OC |  | 0.0783 | 0.94 | 3990 (≈ 7.17 mM) | 69.3 | 3840 (≈ 6.9 mM) | 15.1 | 2740 (≈ 4.92 mM) | 7890 (≈ 14.2 mM) | 31 | 1.9 | Active | 821 U/g.Hb |  | 200.59 U/g | 40 | 85 | 40 |
| N[C@@H](CCC(=O)N[C@@H](CS)C(=O)NCC(=O)N[C@H](Cc1ccc(O)c(O)c1)C(=O)O)C(=O)O |  |  |  |  |  |  |  |  |  |  |  |  |  | inactive |  |  |  |  |

The next lines start with results.

| concentration at 2 h [2] [µg/mL] | half-life (Homo sapiens) [h] | logD [6] | solubility [7] [µg/mL] | half-life [8] [h] | solubility [9] [µg/mL] | half-life [10] [h] | solubility [11] [µg/mL] | solubility [12] [µg/mL] | half-life [13] [h] | half-life [14] [min] | Compound | Activity (Rattus norvegicus [1]) | Activity (Rattus norvegicus [3]) | Activity [4] | Activity (Rattus norvegicus [5]) | Activity (Rattus norvegicus [15]) [pmol/kg] | Activity (Rattus norvegicus [16]) [µg/mL] | Activity (Rattus norvegicus [17]) [pmol/mg] |
| --- | --- | --- | --- | --- | --- | --- | --- | --- | --- | --- | --- | --- | --- | --- | --- | --- | --- | --- |
| 83 |  |  |  |  |  |  |  |  |  |  | N[C@@H](Cc1ccc(O)c(O)c1)C(=O)O [LEVODOPA] |  | 795.6 U/g | Dose-dependent effect | 203.4 U/g.Hb |  |  |  |
|  | 0.252 | 0.75 | 1930 (≈ 3.97 mM) | 57.3 | 1670 (≈ 3.43 mM) | 12.2 | 2150 (≈ 4.42 mM) | 1800 (≈ 3.7 mM) | 28.1 | 2.7 | N[C@@H](CCC(=O)N[C@@H](CS)C(=O)NCC(=O)N[C@@H](Cc1ccc(O)c(O)c1)C(=O)O)C(=O)O |  |  |  |  |  |  |  |
|  | 0.222 | 0.8 | 460 (≈ 0.946 mM) | 80.1 | 690 (≈ 1.42 mM) | 23.2 | 550 (≈ 1.13 mM) | 320 (≈ 0.658 mM) | 40.4 | 4.1 | N[C@H](Cc1ccc(O)c(O)c1)C(=O)N[C@@H](CCC(=O)N[C@@H](CS)C(=O)NCC(=O)O)C(=O)O |  |  |  |  |  |  |  |
